Data reported in ChEMBL document CHEMBL3526009, “Breast cancer resistance protein (ABCG2) determines distribution of genistein phase II metabolites: reevaluation of the roles of ABCG2 in the disposition of genistein” (Drug Metab Dispos, 2012).

How the values were obtained:
[1] = AUC (0 to 3 hrs) in wild-type FVB mouse at 50 mg/kg, po; format: ADME, organism-based; design: time < 3 hr, dose 50 mg/kg, route oral; conditions: plasma
[2] = AUC (0 to 3 hrs) in BCRP-/- mouse at 50 mg/kg, po; format: ADME, organism-based; design: time < 3 hr, dose 50 mg/kg, route oral; conditions: plasma
[3] = Cmax in wild-type FVB mouse at 20 mg/kg, ip; format: ADME, organism-based; design: dose 20 mg/kg, route intraperitoneal; conditions: in vivo
Procedure, shortened: (§1)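 Male FVB or Bcrp1(−/−) mice (6–10 weeks), nonsoy chow ≥1 week, fasted 12 h. Single i.p. 20 mg/kg from 2 mg/ml solution in 100 mM sodium bicarbonate–PEG 300 (7:3), pH 10; n = 5. Serial tail blood at 10 time points under isoflurane; whole-blood genistein and conjugates by UPLC-MS/MS; noncompartmental analysis.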

[4] = Cmax in BCRP-/- mouse at 20 mg/kg, ip; format: ADME, organism-based; design: dose 20 mg/kg, route intraperitoneal; conditions: in vivo; procedure, shortened: as §1
[5] = Elimination rate constant in wild-type FVB mouse at 20 mg/kg, ip; format: ADME, organism-based; design: dose 20 mg/kg, route intraperitoneal; conditions: in vivo; procedure, shortened: as §1
Mus musculus [6] = assay: Elimination rate constant in BCRP-/- mouse at 20 mg/kg, ip; format: ADME, organism-based; design: dose 20 mg/kg, route intraperitoneal; conditions: in vivo; procedure, shortened: as §1
[7] = Half life in wild-type FVB mouse at 20 mg/kg, ip; format: ADME, organism-based; design: dose 20 mg/kg, route intraperitoneal; conditions: in vivo; procedure, shortened: as §1
Mus musculus [8] = assay: Half life in BCRP-/- mouse at 20 mg/kg, ip; format: ADME, organism-based; design: dose 20 mg/kg, route intraperitoneal; conditions: in vivo; procedure, shortened: as §1
[9] = AUC ( 0 to t) in wild-type FVB mouse at 20 mg/kg, ip; format: ADME, organism-based; design: dose 20 mg/kg, route intraperitoneal; conditions: plasma; procedure, shortened: as §1
[10] = AUC ( 0 to t) in BCRP-/- mouse at 20 mg/kg, ip; format: ADME, organism-based; design: dose 20 mg/kg, route intraperitoneal; conditions: plasma
[11] = Drug metabolism in BCRP-/- mouse small intestine S9 fraction assessed as compound sulfation rate at 10 uM by UPLC-MS/MS analysis; format: ADME, tissue-based; conditions: s9, 10 µM
Procedure, shortened: (§2)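 S9 from liver, small intestine or colon of FVB or Bcrp1(−/−) mice, 1 mg/ml protein, with 10 μM genistein in 50 mM potassium phosphate pH 7.4, 0.88 mM MgCl2, 4.4 mM saccharolactone, 0.022 mg/ml alamethicin. Glucuronidation started with 3.5 mM UDPGA; sulfation used 0.1 mM PAPS instead. 37°C, 60 min; n = 4.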

[12] = Drug metabolism in wild-type FVB mouse colon S9 fraction assessed as compound glucuronidation rate at 10 uM by UPLC-MS/MS analysis; format: ADME, tissue-based; conditions: s9, 10 µM; procedure, shortened: as §2
[13] = Drug metabolism in BCRP-/- mouse colon S9 fraction assessed as compound glucuronidation rate at 10 uM by UPLC-MS/MS analysis; format: ADME, tissue-based; conditions: s9, 10 µM; procedure, shortened: as §2
[14] = Drug metabolism in wild-type FVB mouse small intestine S9 fraction assessed as compound glucuronidation rate at 10 uM by UPLC-MS/MS analysis; format: ADME, tissue-based; conditions: s9, 10 µM; procedure, shortened: as §2
[15] = Drug metabolism in BCRP-/- mouse small intestine S9 fraction assessed as compound glucuronidation rate at 10 uM by UPLC-MS/MS analysis; format: ADME, tissue-based; conditions: s9, 10 µM; procedure, shortened: as §2
[16] = Drug metabolism in wild-type FVB mouse hepatic S9 fraction assessed as compound sulfation rate at 10 uM by UPLC-MS/MS analysis; format: ADME, Liver; conditions: s9, 10 µM; procedure, shortened: as §2
[17] = Drug metabolism in BCRP-/- mouse hepatic S9 fraction assessed as compound sulfation rate at 10 uM by UPLC-MS/MS analysis; format: ADME, Liver; conditions: s9, 10 µM; procedure, shortened: as §2
[18] = Drug metabolism in wild-type FVB mouse colon S9 fraction assessed as compound sulfation rate at 10 uM by UPLC-MS/MS analysis; format: ADME, tissue-based; conditions: s9, 10 µM; procedure, shortened: as §2
[19] = Drug metabolism in BCRP-/- mouse colon S9 fraction assessed as compound sulfation rate at 10 uM by UPLC-MS/MS analysis; format: ADME, tissue-based; conditions: s9, 10 µM; procedure, shortened: as §2
[20] = Drug metabolism in wild-type FVB mouse small intestine S9 fraction assessed as compound sulfation rate at 10 uM by UPLC-MS/MS analysis; format: ADME, tissue-based; conditions: s9, 10 µM; procedure, shortened: as §2
[21] = Cmax in BCRP-/- mouse at 8 mg/kg, po; format: ADME, organism-based; design: dose 8 mg/kg, route oral; conditions: in vivo
[22] = Cmax in BCRP-/- mouse at 50 mg/kg, po; format: ADME, organism-based; design: dose 50 mg/kg, route oral; conditions: in vivo
Intestine = assay: Drug uptake in wild-type FVB mouse small intestine at 10 uM by UPLC-MS/MS analysis; format: ADME, tissue-based; conditions: in vivo
Procedure, shortened: (§3)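 In situ perfusion in FVB or Bcrp1(−/−) mice (n = 4): small intestine and colon (8–12 cm each) perfused together with 10 μM genistein in HBSS pH 7.4, 0.191 ml/min, 37°C. After 30-min washout, perfusate sampled at 60, 90, 120, 150 min; runs discarded if water flux >10% per 10 cm. Percent absorbed by UPLC-MS/MS.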

Mus musculus [23] = organism: Mus musculus; assay: Drug uptake in BCRP-/- mouse small intestine at 10 uM by UPLC-MS/MS analysis; format: ADME, organism-based; conditions: in vivo; procedure, shortened: as §3
Colon = assay: Drug uptake in wild-type FVB mouse colon at 10 uM by UPLC-MS/MS analysis; format: ADME, tissue-based; conditions: in vivo; procedure, shortened: as §3
Mus musculus [24] = organism: Mus musculus; assay: Drug uptake in BCRP-/- mouse colon at 10 uM by UPLC-MS/MS analysis; format: ADME, organism-based; conditions: in vivo; procedure, shortened: as §3
[25] = Biliary excretion in wild-type FVB mouse measured after 2.5 hrs post intestinal perfusion by UPLC-MS/MS analysis; format: ADME; conditions: bile, read-out: Drug excretion
Procedure, shortened: (§4)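 Gallbladder bile taken after 2.5 h of simultaneous small intestine/colon perfusion with 10 μM genistein (HBSS pH 7.4, 0.191 ml/min) in FVB or Bcrp1(−/−) mice (n = 4). Bile diluted 20-fold in HBSS, daidzein internal standard in acetonitrile added, dried and reconstituted. Genistein and conjugates quantified by UPLC-MS/MS.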

[26] = Biliary excretion in BCRP-/- mouse measured after 2.5 hrs post intestinal perfusion by UPLC-MS/MS analysis; format: ADME; conditions: bile, read-out: Drug excretion; procedure, shortened: as §4
[27] = Drug transport in human Caco2 cells assessed as basolateral excretion of compound at 2 uM after 4 hrs by UPLC-MS/MS analysis in presence of BCRP inhibitor Ko143; format: ADME, cell-based; conditions: caco-2, 4 h
Procedure, shortened: (§5)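 Caco-2 TC7 monolayers on 3 μm polycarbonate inserts, used 19–22 days post-seeding (TEER ≥460 Ω/cm2). Genistein 2 or 10 μM in HBSS pH 7.4 applied apically, ±5 μM Ko143 apically; sampling both sides at 0–4 h hourly with replacement, triplicate. Genistein and four conjugates plus intracellular amounts at 4 h by UPLC-MS/MS; mass balance versus dose added.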

[28] = Drug recovery in human Caco2 cells at 2 to 10 uM after 4 hrs by UPLC-MS/MS analysis; format: ADME, cell-based; conditions: Caco-2, read-out: Drug recovery; procedure, shortened: as §5
BCRP = assay: Drug recovery in human Caco2 cells at 2 to 10 uM after 4 hrs by UPLC-MS/MS analysis in presence of BCRP inhibitor Ko143; format: ADME, cell-based; conditions: Caco-2, with Ko143 (BCRP inhibitor, concentration not stated), read-out: Drug recovery; procedure, shortened: as §5
Blood = assay: Drug metabolism in Wistar rat blood at 3.8 uM after 4 hrs by UPLC-MS/MS analysis; format: ADME, tissue-based
Procedure, shortened: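 Glucuronide mix (G-7-G plus G-4′-G, 3 μM) with 3.8 μM genistein incubated in fresh Wistar rat blood, 37°C shaking bath up to 4 h; sulfate runs used 0.8 μM sulfates plus 2.2 μM aglycone. Samples at 0, 60, 120, 240 min quenched with acetonitrile/daidzein, analysed by UPLC-MS/MS; 50 mM phosphate buffer pH 7.4 as negative control; n = 3.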

[29] = Drug metabolism in wild-type FVB mouse hepatic S9 fraction assessed as compound glucuronidation rate at 10 uM by UPLC-MS/MS analysis; format: ADME, Liver; conditions: s9, 10 µM; procedure, shortened: as §2
[30] = Drug metabolism in BCRP-/- mouse hepatic S9 fraction assessed as compound glucuronidation rate at 10 uM by UPLC-MS/MS analysis; format: ADME, Liver; conditions: s9, 10 µM; procedure, shortened: as §2
[31] = Cmax in wild-type FVB mouse at 2 mg/kg, po; format: ADME, organism-based; design: dose 2 mg/kg, route oral; conditions: in vivo
Procedure, shortened: (§6)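 Male wild-type FVB or Bcrp1(−/−) mice (6–10 weeks) on nonsoy chow ≥1 week, fasted 12 h with water, refed at 4 h. Oral gavage of 2 or 20 mg/kg as 4 mg/ml suspension in oral suspending vehicle; n = 5. Tail-snip blood at 10 time points under isoflurane, whole blood by UPLC-MS/MS (MRM); noncompartmental analysis.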

[32] = Cmax in BCRP-/- mouse at 2 mg/kg, po; format: ADME, organism-based; design: dose 2 mg/kg, route oral; conditions: in vivo; procedure, shortened: as §6
[33] = Cmax in wild-type FVB mouse at 20 mg/kg, po; format: ADME, organism-based; design: dose 20 mg/kg, route oral; conditions: in vivo; procedure, shortened: as §6
[34] = Cmax in BCRP-/- mouse at 20 mg/kg, po; format: ADME, organism-based; design: dose 20 mg/kg, route oral; conditions: in vivo; procedure, shortened: as §6
[35] = Elimination rate constant in BCRP-/- mouse at 2 mg/kg, po; format: ADME, organism-based; design: dose 2 mg/kg, route oral; conditions: in vivo; procedure, shortened: as §6
[36] = Half life in BCRP-/- mouse at 2 mg/kg, po; format: ADME, organism-based; design: dose 2 mg/kg, route oral; conditions: in vivo; procedure, shortened: as §6
[37] = AUC ( 0 to t) in wild-type FVB mouse at 2 mg/kg, po; format: ADME, organism-based, Plasma; design: dose 2 mg/kg, route oral; procedure, shortened: as §6
[38] = AUC ( 0 to t) in BCRP-/- mouse at 2 mg/kg, po; format: ADME, organism-based; design: dose 2 mg/kg, route oral; conditions: plasma; procedure, shortened: as §6
[39] = AUC ( 0 to t) in wild-type FVB mouse at 20 mg/kg, po; format: ADME, organism-based; design: dose 20 mg/kg, route oral; conditions: plasma; procedure, shortened: as §6
[40] = AUC ( 0 to t) in BCRP-/- mouse at 20 mg/kg, po; format: ADME, organism-based; design: dose 20 mg/kg, route oral; conditions: plasma; procedure, shortened: as §6

What does the source list for `O=c1c(-c2ccc(O)cc2)coc2cc(O)cc(O)c12` [GENISTEIN]?
AUC(0-t) at 3 h [1]: 0.9 µM·h; AUC(0-t) at 3 h [2]: 5 µM·h; Cmax [3]: 2.68 µM; Cmax [4]: 4.42 µM; k el [5]: 6.39e-05 s⁻¹; Kel (Mus musculus [6]): 0.52 h⁻¹; half-life [7]: 4.8 h; t1/2 (Mus musculus [8]): 2.8 h; AUC(0-t) [9]: 10 µM·h; AUC(0-t) [10]: 11.5 µM·h; Drug metabolism [11]: metabolite_not_detected; Drug metabolism [12]: 78 pmol/min/mg; Drug metabolism [13]: 117 pmol/min/mg; Drug metabolism [14]: metabolite_not_detected; Drug metabolism [15]: metabolite_not_detected; Drug metabolism [16]: 13.3 pmol/min/mg; Drug metabolism [17]: 7.9 pmol/min/mg; Drug metabolism [18]: 26.5 pmol/min/mg; Drug metabolism [19]: 15.2 pmol/min/mg; Drug metabolism [20]: metabolite_not_detected; Cmax [21]: 1.1 µM; Cmax [22]: 0.2 µM; Drug uptake (Intestine): 87%; Drug uptake (Mus musculus [23]): 74%; Drug uptake (Colon): 46%; Drug uptake (Mus musculus [24]): 52%; concentration at 2.5 h [25]: 9.9 µM; concentration at 2.5 h [26]: 9.1 µM; Drug transport [27]: Not Active; recovery at 4 h, up to 10 µM [28]: 92.3%; recovery at 4 h, up to 10 µM (BCRP): 87.8%; Stability (Blood): Stable; Drug metabolism [29]: 1299 pmol/min/mg; Drug metabolism [30]: 2737 pmol/min/mg; Cmax [31]: 0.1 µM; Cmax [32]: 0.23 µM; Cmax [33]: 0.65 µM; Cmax [34]: 3.35 µM; k el [35]: 7.5e-05 s⁻¹; half-life [36]: 3.8 h; AUC(0-t) [37]: 0.36 µM·h; AUC(0-t) [38]: 0.71 µM·h; AUC(0-t) [39]: 6.05 µM·h; AUC(0-t) [40]: 16.4 µM·h
